Rows were chosen to be rich in hits. Some 3.3% of all compounds tested hit in one or more screens of this group.
FGF22 binding: binders of human FGF22 protein, primary screen, FGF22 synaptogenesis inhibitor project, biophysical, thermal shift, single point | Fibroblast growth factor 22 (Homo sapiens), Q9HCT0 | recombinant FGF22 thermal shift, SYPRO orange fluorescence; percent of sucrose octasulfate shift, DMSO zero | activity (Tm shift, normalised), % at 9.99 µM | 1.5% of 340,000 active;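 active means mean Tm shift, scaled 0 neutral to 100 positive control, at about 1.3% or above, every replicate too, limit read from the data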
Target sequence (Q9HCT0 whole entry, looked up): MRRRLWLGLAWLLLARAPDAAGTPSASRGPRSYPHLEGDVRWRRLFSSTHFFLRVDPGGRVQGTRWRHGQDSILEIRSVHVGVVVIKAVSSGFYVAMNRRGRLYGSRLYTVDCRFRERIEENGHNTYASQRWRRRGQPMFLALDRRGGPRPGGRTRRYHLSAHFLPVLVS
DENV2 CPE: inhibitors of DENV2 cytopathic effect, primary screen, cell-based, plate reader, single concentration; 1.7% of 350,000 active; CPE inhibition, % at 9.99 µM; DENV2-infected cells, cytopathic effect rescue; in the data active means CPE inhibition above about 20%, passing the limit was not always enough; tested in BHK-21 cells
Xi reactivation: activators of inactive X chromosome reactivation, primary screen, imaging, XiGFP fibroblasts, GFP high-content imaging, set 2; XiGFP mouse fibroblasts, % GFP-positive cells imaging, 3 d; cells co-treated with 5-aza-dC sensitizer; scaled so ellipticine positive control = 100%; activation, % at 7.58 µM; 0.055% of 360,000 active;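 active means mean normalized replicate activation at least 10% and every replicate at or above 10%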
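Schedule: 3 d treatment, 15 min room-temperature fixation; system: 68-5-11 XiGFP fibroblast line; buffer or medium: DMEM plus 5-aza-dC sensitizer; control set: ellipticine 6 µM positive control; compound: one concentration, pinned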
PglD DTNB: C. jejuni PglD acetyltransferase inhibitors, primary screen, biochemical, DTNB colorimetric, single point; UDP-N-acetylbacillosamine N-acetyltransferase PglD (Campylobacter jejuni); purified PglD enzyme, DTNB colorimetric CoA detection; inhibition, % at 12.5 µM; 0.098% of 360,000 active; AID 602405, 2012; in the data active means inhibition above about 16%, passing the limit was not always enough
Statin myotox sup: suppressors of statin myotoxicity in C2C12 myotubes, primary screen, cell-based, single point, plate reader; C2C12 myotubes + simvastatin, ATP luminescence, 48 h; scaled: DMSO 0, geranylgeraniol control 100; rescue of ATP level, % at 7.49 µM; 0.78% of 330,000 active; AID 602340, 2012;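 active means mean ATP rescue above about 67%, or every replicate alone reaching that limit, limit read from the data, passing the limit was not always enough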;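 further: myotubes were challenged with 10 µM simvastatin during compound exposure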
E-sel inducer: E-selectin induction in HUVECs, primary screen, imaging, HUVEC, immunofluorescence imaging, single point; activation, % at 7.58 µM; 0.37% of 260,000 active; P16581; AID 686992, 2013; normalized: neutral wells 0, TNF-alpha wells 100;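 active means mean E-selectin-positive cell signal at least 10% of the positive control, reached in at least 60% of replicates, without over 20% cell loss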
Target sequence (P16581 whole entry, looked up): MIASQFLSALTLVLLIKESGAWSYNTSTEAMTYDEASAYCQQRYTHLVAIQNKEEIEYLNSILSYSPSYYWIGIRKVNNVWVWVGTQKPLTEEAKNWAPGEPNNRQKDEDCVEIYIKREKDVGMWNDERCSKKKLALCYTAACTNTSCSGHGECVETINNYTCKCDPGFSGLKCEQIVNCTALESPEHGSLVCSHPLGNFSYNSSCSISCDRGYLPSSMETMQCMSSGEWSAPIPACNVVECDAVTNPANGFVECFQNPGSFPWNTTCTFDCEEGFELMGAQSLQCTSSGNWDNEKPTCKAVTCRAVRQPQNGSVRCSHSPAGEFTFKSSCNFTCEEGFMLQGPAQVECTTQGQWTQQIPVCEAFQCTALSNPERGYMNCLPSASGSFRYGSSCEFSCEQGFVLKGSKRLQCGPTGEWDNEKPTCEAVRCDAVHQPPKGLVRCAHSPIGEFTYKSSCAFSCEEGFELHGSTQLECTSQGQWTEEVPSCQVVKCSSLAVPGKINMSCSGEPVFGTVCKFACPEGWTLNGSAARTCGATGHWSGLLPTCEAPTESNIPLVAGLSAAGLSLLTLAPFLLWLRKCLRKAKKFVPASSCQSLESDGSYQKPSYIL
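assay system = HUVEC, human umbilical vein endothelial cells | input = 3,000 HUVEC seeded per well | medium = EGM-2 growth medium on 0.1% gelatin-coated wells | dosing = one compound dose added by pin transfer | signal = immunofluorescence imaging | read-out basis = % PE-positive cells | control set = TNF-alpha, DMSO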
Of the large screens only hits and unclear results are named; the others gave an inactive call; ! = a repeat was not active.

C[C@@H](NC(=O)C[C@H]1CC[C@@H](NC(=O)C2CCOCC2)[C@H](CO)O1)c1ccccc1	none
O=C(c1ccccc1)N1CC(=O)N2[C@H](C1)[C@H](c1ccc(C#CCC3CCCC3)cc1)[C@@H]2CO	none (no result: FGF22 binding, PglD DTNB, Statin myotox sup)
O=C1CN(C(=O)COC(=O)c2ccc(Cl)cc2)c2ccccc2N1	none
COc1cc(SC)ccc1C(=O)OCC(=O)NC1CCCCC1	none (no result: DENV2 CPE)
O=C(C[C@H]1CC[C@H](NC(=O)c2ccc3c(c2)OCO3)[C@@H](CO)O1)NCc1ccc(F)cc1	none
O=C(C[C@H]1C[C@H]2c3cc(NC(=O)NC4CCCCC4)ccc3O[C@H]2[C@H](CO)O1)NCC(F)(F)F	DENV2 CPE 49
CC(=O)NC[C@@H]1[C@H](c2ccc(-c3cccnc3)cc2)[C@H](CO)N1C(=O)C1CC1	none
COc1cc(-c2nc3ccc(C)cn3c2NCc2ccccc2)ccc1-c1cccc(Cl)c1	none
CN1C(=O)c2cc(NC(=O)C3CCC3)ccc2OC[C@H]2O[C@@H](CC(=O)NCCc3ccncc3)CC[C@H]21	DENV2 CPE 21 (no result: FGF22 binding, PglD DTNB, Statin myotox sup)
C[C@@H]1CN([C@@H](C)CO)C(=O)c2cc(NS(=O)(=O)c3ccc(F)cc3)ccc2O[C@H]1CN(C)Cc1ccc(-c2ccccc2)cc1	Statin myotox sup 70.6
Cn1c(O)c(C2=c3ccccc3=NC2=O)sc1=Nc1ccc(Cl)cc1	Statin myotox sup 97.4 (no result: FGF22 binding, DENV2 CPE, Xi reactivation, E-sel inducer)
COc1ccc(CCN2C(=O)C3C(C2=O)C2C=CC3C23CC3)cc1OC (stereo not given)	Statin myotox sup 118.4
CC(=O)Nc1ccc(S(=O)(=O)Nc2ccc(Cl)nn2)cc1	none (no result: FGF22 binding, DENV2 CPE, PglD DTNB, Statin myotox sup, E-sel inducer)
CCS(=O)(=O)N1CCC2(CC1)CN(C(=O)c1ccc(F)cc1)[C@H](CO)c1c2c2ccc(OC)cc2n1C	none (no result: PglD DTNB, Statin myotox sup)
COc1ccc(NC(=O)Nc2ccc3c(c2)CC(=O)N([C@H](C)CO)C[C@H](C)[C@H](CN(C)S(=O)(=O)c2c(C)noc2C)O3)cc1	none (no result: E-sel inducer)
CCN1CCc2c(sc(NC(=O)c3ccc4ccccc4c3)c2C(N)=O)C1	Xi reactivation 38
COc1ncnc(OC)c1S(=O)(=O)NCc1ccccc1	E-sel inducer 49.6
CC1CCC(N2CCNCC2)CC1 (stereo not given)	FGF22 binding 43.7 (no result: PglD DTNB, Statin myotox sup, E-sel inducer)
C[C@@H]1CN([C@@H](C)CO)C(=O)c2cc(NS(=O)(=O)c3ccccc3)ccc2O[C@@H]1CN(C)C(=O)Nc1ccc2c(c1)OCO2	DENV2 CPE 49 (no result: Statin myotox sup)
C[C@@H]1CN([C@H](C)CO)C(=O)c2cc(NS(C)(=O)=O)ccc2O[C@@H](C)CCCCO[C@H]1CN(C)S(=O)(=O)c1ccc(Cl)cc1	none
O=C(c1ccccc1)c1cc2ccc(O)cc2oc1=O	none (no result: FGF22 binding, DENV2 CPE, Xi reactivation, E-sel inducer)
CCNC(=S)NNC(=O)c1cc(C2CC2)nc2ccccc12	none (no result: FGF22 binding, DENV2 CPE, Xi reactivation, E-sel inducer)
C[C@@H]1CCCCO[C@@H](CN(C)C(=O)c2ccncc2)[C@@H](C)CN([C@H](C)CO)C(=O)c2cc(NC(=O)Cc3ccccc3)ccc2O1	DENV2 CPE 23.9!
COc1ccc(-c2cnc3c(NC(C)=O)cc(-c4ccccc4OC)cn23)cc1OC	DENV2 CPE 30.1
O=C(C[C@@H]1CC[C@H](NC(=O)c2ccc3c(c2)OCO3)[C@@H](CO)O1)NCc1ccc(F)cc1	DENV2 CPE 32!
Cc1noc(C)c1C(=O)N1CCC1(C)C(=O)NS(=O)(=O)Cc1cccc(Cl)c1 (stereo not given)	FGF22 binding 44
COc1ccc(CN2[C@@H](CO)[C@@H]3c4ccccc4NC[C@@H]32)cc1	DENV2 CPE 66.4
COc1ccc(CN(C)C[C@@H]2Oc3ccc(NC(=O)Nc4ccc(F)cc4)cc3CC(=O)N([C@H](C)CO)C[C@H]2C)cc1	E-sel inducer 83
Nc1ccc(NC2C[C@@H](C(=O)O)NC2=O)cc1 (stereo not given in full)	FGF22 binding 43.4 (no result: PglD DTNB, Statin myotox sup, E-sel inducer)
COc1ccccc1CNC(=O)C(C)Oc1ccccc1 (stereo not given)	none
C=CCn1c(=O)/c(=C\c2ccccn2)s/c1=C(/C#N)C(=O)NCC1CCCO1 (stereo not given)	FGF22 binding 43.1 (no result: PglD DTNB, E-sel inducer)
COc1cc(OC)cc(C(=O)NCC(=O)OCC(=O)c2ccc3c(c2)-c2ccccc2C3)c1	FGF22 binding 45 (no result: PglD DTNB, E-sel inducer)
Cc1cc(C)nc(-n2nc(C)cc2NC(=O)CNCc2ccccc2)n1	none (no result: FGF22 binding, DENV2 CPE, Xi reactivation, E-sel inducer)
Cc1cc(C)n2cc(CSc3ccc(Br)cc3)nc2n1	FGF22 binding 43.0 (no result: PglD DTNB, Statin myotox sup)
Cc1cccc(NC(=S)NC(C)CCc2ccccc2)c1 (stereo not given)	DENV2 CPE 45 (no result: E-sel inducer)
CCSC1=NCCN1S(=O)(=O)c1ccc(Cl)cc1	FGF22 binding 43.0 (no result: PglD DTNB, Statin myotox sup, E-sel inducer)
Cc1noc(C)c1NC(=O)Nc1ccc2c(c1)C(=O)N([C@@H](C)CO)C[C@H](C)[C@@H](CN(C)C(=O)Nc1c(C)noc1C)O2	none
CO[C@H]1CN(C)C(=O)c2ccc(NC(=O)c3ccc(Oc4ccccc4)cc3)cc2OC[C@@H](C)NC[C@H]1C	DENV2 CPE 31
Cc1ccc(S(=O)(=O)N(C)C[C@@H]2Oc3ccc(NC(=O)Nc4c(C)noc4C)cc3CC(=O)N([C@@H](C)CO)C[C@@H]2C)cc1	none
CCCN(C)C[C@H]1Oc2ncc(C#Cc3ccccc3OC)cc2C(=O)N([C@H](C)CO)C[C@H]1C	none
CS(=O)(=O)c1nc(S(=O)(=O)c2ccc(Cl)cc2)c(N2CCC3(CC2)OCCO3)s1	none
COc1ccc2c3c([nH]c2c1)[C@H](CO)N(C(C)=O)CC31CCN(C(=O)Nc2c(C)noc2C)CC1	none (no result: PglD DTNB, Statin myotox sup)
O=C(c1cccc(F)c1)N1CC[C@@H]2[C@@H](CO)Nc3ccc(C#Cc4ccccc4)cc3[C@@H]21	none (no result: FGF22 binding, PglD DTNB, Statin myotox sup)
CCCC(=O)Nc1ccc2c(c1)OC[C@@H](C)N(Cc1ccncc1)C[C@@H](C)[C@@H](OC)CN(C)C2=O	none
CCc1nnc(NC(=O)CSc2n[nH]c(-c3ccccc3O)n2)s1	FGF22 binding 1.8 (no result: DENV2 CPE, E-sel inducer)
Cc1cccc(NC(=S)Nn2cnnc2)c1C	FGF22 binding 43 (no result: PglD DTNB, Statin myotox sup, E-sel inducer)

Screening results (PubChem BioAssay)
